Sampled rows, rich in hits. Any-hit rate of the full collection: about 3.8%.
RGS4 act: potentiators or activators of RGS4; B-score at 10 µM; actives 0.92% (n = 310,000); HEK293 M3R/inducible RGS4, carbachol calcium flux Fluo4; active compounds read low;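 active means B-score of the integrated calcium signal more than 4 SD below the library mean, with starting fluorescence not abnormally high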;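 further: negative B-score means reduced calcium response which marks RGS4 activation or potentiation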
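Reagent: ECmax carbachol challenge; Test system: M3R-expressing HEK293 line, RGS4 induced by doxycycline; Schedule: overnight RGS4 induction, 30 min dye load 37 °C, 20 min compound RT; Detection: calcium dye Fluo4 fluorescence; Read-out: Agonist-evoked peak-minus-minimum fluorescence over baseline, integrated ratio, B score.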
MrgX1 antagonist: blocks BAM8-22 activation of human MrgX1 receptor | actives 1.3% (n = 310,000) | MRGX1-HEK293 calcium flux, Fluo-4, BAM8-22 antagonism; active compounds read low | B-score at 10 µM | Q96LB2;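 active means calcium-response B-score plate-corrected more than 3 library SD below zero, starting fluorescence within 5 deviations, no agonist response on first addition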;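 further: peak minus trough fluorescence over baseline after final BAM8-22 challenge near maximal dose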
Target sequence (Q96LB2 whole entry, looked up): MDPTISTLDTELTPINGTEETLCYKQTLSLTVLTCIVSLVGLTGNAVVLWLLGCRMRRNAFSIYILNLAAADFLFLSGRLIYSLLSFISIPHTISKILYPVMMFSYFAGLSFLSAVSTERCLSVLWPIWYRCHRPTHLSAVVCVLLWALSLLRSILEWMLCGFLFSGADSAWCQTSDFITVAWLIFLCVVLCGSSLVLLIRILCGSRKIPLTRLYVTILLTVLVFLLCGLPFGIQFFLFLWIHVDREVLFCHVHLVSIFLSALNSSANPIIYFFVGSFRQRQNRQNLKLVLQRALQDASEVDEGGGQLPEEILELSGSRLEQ
RGS4 block: human RGS4 inhibition; P49798; HEK293 M3R/RGS4 inducible, Fluo-4 calcium flux; active compounds read high; triggered by carbachol at its EC20; B-score at 10 µM; actives 0.45% (n = 310,000);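 active means B-score, a plate-corrected calcium signal, over three deviations above library mean, with baseline fluorescence within five deviations of library mean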;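 further: RGS4 expression induced by doxycycline in cells with stable M3 receptor; B-score is computed from the integrated fluorescence ratio over baseline after carbachol; higher B-score means a larger calcium signal and so more RGS4 inhibition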
Target sequence (P49798 whole entry, looked up): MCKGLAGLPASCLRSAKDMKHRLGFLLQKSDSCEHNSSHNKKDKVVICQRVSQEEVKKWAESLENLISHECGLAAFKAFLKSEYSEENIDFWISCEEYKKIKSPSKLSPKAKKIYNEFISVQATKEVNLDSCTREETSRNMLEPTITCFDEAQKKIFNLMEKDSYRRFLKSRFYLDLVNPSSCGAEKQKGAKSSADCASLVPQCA
MrgX1 allo act: human MrgX1 positive allosteric modulation, primary screen | Q96LB2 | MrgX1-HEK293, Fluo-4 calcium flux, FDSS; active compounds read high | B-score at 10 µM | actives 0.63% (n = 310,000);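 active means plate-corrected calcium response at least 3 library SD above typical, normal starting fluorescence, not activating the receptor alone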;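 further: compound read alongside a low EC10 to EC30 dose of BAM8-22 agonist; peak minus trough fluorescence over baseline measured at the second addition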
Lipid droplet: hepatic lipid droplet formation modulation; AML12 mouse hepatocytes, oleate lipid droplets, BODIPY imaging; inhibition, % at 6.5 µM; actives 0.4% (n = 240,000); AID 1656;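 active means lipid droplet intensity inhibited by at least 50%, with more than 500 cells counted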
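Technique: fluorescence imaging, 20x objective, two fields per well / Assay system: AML12 hepatocytes (mouse) / Measure: % inhibition of lipid droplet signal / Doses: 6.5 µM single-point dosing / Incubation: overnight exposure / Reagent: 100 µM oleic acid challenge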
MrgX1 agonist: human MrgX1 receptor agonism, primary screen. Q96LB2. MrgX1-HEK293 cells, Fluo-4 calcium fluorescence, agonist mode; active compounds read high. B-score at 10 µM. actives 0.44% (n = 310,000). AID 588627;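 active means calcium response B-score plate-corrected fluorescence ratio at least 3 library SD, with starting fluorescence B-score inside 5 SD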
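Material – MrgX1-expressing HEK293 cells · Input – 15,000 cells seeded per well · Dosing – compound as first of three additions · Times – overnight seeding, then 1 h dark dye loading · Measured by – kinetic Fluo-4 NW fluorescence of intracellular calcium · Read-out – B-scored fluorescence response ratio · Benchmarks – positive and negative control wells on each plate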
Large screens that a line does not name were inactive.

O=C(N/N=C/C=C/c1ccco1)C(O)c1ccccc1 (configuration not stated)	none (no result: Lipid droplet)
CCOC(=O)N1CCN(S(=O)(=O)c2ccc(C(=O)N(CCCN(C)C)c3nc4cc(OC)ccc4s3)cc2)CC1	RGS4 act -7.6 (no result: Lipid droplet)
O=[N+]([O-])c1cncc([N+](=O)[O-])c1Nc1cccc(O)c1	MrgX1 agonist 38.1
COC(=O)c1ccc(-c2sc3nc(N4CCOCC4)c4c(c3c2N)CCCC4)o1	RGS4 act -8.8, MrgX1 allo act 17
Cc1coc2c(C)c3oc(=O)c(CCC(=O)NCCN4CCOCC4)c(C)c3cc12	RGS4 act -7 (no result: Lipid droplet)
Cc1cc(/C=N/n2cnnc2)c(C)n1-c1ccc(Cl)cc1	none
CC(C)(C)c1cc(C2=CSC3=NCCN23)cc(C(C)(C)C)c1O	RGS4 act -8.11
Cn1c(-c2nonc2N)nc2ccccc21	none
N#Cc1c(N(CCO)CCO)nc(N)c2c(N)nc3c(c12)CC(=O)N3Cc1cccs1	MrgX1 antagonist -4.53
Cc1ccc(-c2nnc3n2CCCCC3)cc1	none
O=C(C[n+]1cccc(Br)c1)c1ccc(-c2ccccc2)cc1	RGS4 act -7.03
COc1cc(/C=C2/SC(=S)N(c3c(C)n(C)n(-c4ccccc4)c3=O)C2=O)ccc1O	MrgX1 agonist 36
O=C(COc1ccc(-c2ccccc2)cc1)N1CCN(C(=O)c2cccs2)CC1	none
CCSC1=N/C(=C\c2ccc(C(=O)O)cc2)C(=O)S1	none (no result: Lipid droplet)
CCCNCC(O)Cn1c2ccccc2n2c(=O)cc(C)c(C#N)c12 (configuration not stated)	none
Cc1ccc(N(CC(=O)Nc2cccc(C)c2)S(=O)(=O)c2cccc3nonc23)cc1	none (no result: Lipid droplet)
CCOC(=O)C1=C(C)N=c2s/c(=C/c3ccc(OCC(=O)O)cc3)c(=O)n2C1c1ccc(F)cc1 (configuration not stated)	RGS4 act -8.3
c1cncc(CSc2nnc(-c3cccnc3)n2Cc2ccco2)c1	none (no result: MrgX1 antagonist, MrgX1 allo act, Lipid droplet, MrgX1 agonist)
COc1ccc(C[C@H]2CN3C(=NC[C@@H]3Cc3ccccc3)N2CCNC(=O)c2ccc(C)c(Br)c2)cc1	none
Cc1ccc(-c2nc(CSc3nc4ccccc4c(=O)n3C)cs2)cc1	RGS4 act -7.02
CC1(C)CCCN(C(=O)c2ccc3c(c2NCCO)C(=O)c2ccccc2C3=O)C1	MrgX1 allo act 15, Lipid droplet 98
O=C(CN1CCCCCC1)N1c2ccccc2C=Cc2ccccc21	RGS4 act -7.6
COc1ccc(C(=O)N/C(=C\c2cccc([N+](=O)[O-])c2)C(=O)Nc2cccc(C(=O)O)c2)cc1	MrgX1 antagonist -6.86
CC[C@H](C)Cc1cn([C@@H](CCCCNC(=O)OC(C)(C)C)C(=O)NCCCCCCCCCCC(=O)N2CCN(C(=O)OC(C)(C)C)CC2)nn1	MrgX1 antagonist -7.1 (no result: RGS4 act, RGS4 block, Lipid droplet)
CCCCCc1cc(=O)oc2c(C(CCN3CCCC(C)C3)c3cc(OC)c(OC)c(OC)c3)c(OC)cc(OC)c12 (configuration not stated)	none
CC(/C=N/n1c(-c2ccco2)n[nH]c1=S)=C\c1ccco1	MrgX1 antagonist -5.9
Cc1cc(OCC(=O)N[C@@H](CSCc2ccccc2)C(=O)O)c2c(C)c(C)c(=O)oc2c1	none (no result: Lipid droplet)
Cn1ccc(C(=O)OCC(=O)Nc2ccccc2Cl)n1	none (no result: MrgX1 antagonist, MrgX1 allo act, MrgX1 agonist)
Cc1ccccc1Cn1ccc(NC(=O)c2cnn3c(C(F)(F)F)cc(-c4ccco4)nc23)n1	RGS4 act -7.53
N#CC1=C(N)SC(N)=C(C#N)C1CCc1ccccc1	MrgX1 antagonist -5.1
CCN(CC)CCNC(=O)c1ccc(NC(=O)Cc2ccccc2F)cc1	none
COc1ccccc1OC(=O)c1cc2ccccc2oc1=O	none
O=[N+]([O-])c1ccc(-c2nc(-c3cccs3)c(-c3cccs3)[nH]2)cc1	RGS4 act -8.95 (no result: Lipid droplet)
CCCNC(=O)N1CCCC(C(=O)c2cccc(Cl)c2)C1 (configuration not stated)	none
CC(C)CNC(=O)c1c2c(nc3ccccc13)-c1ccccc1CC2	none (no result: Lipid droplet)
Cc1nn(CC(=O)Nc2ccc(Cl)cc2Cl)c(=O)c2ccccc12	none
CCOC(=O)CCCc1ccc(/C(C)=N/NC(N)=S)cc1	none
Cc1cc(/C=C2/C(=N)N3C(=NC2=O)SN=C3S(C)(=O)=O)c(C)n1-c1ccc(F)cc1	MrgX1 allo act 18.3
CSc1ccc(C2C(C(=O)c3ccco3)=C(O)C(=O)N2c2nnc(SC)s2)cc1 (configuration not stated)	MrgX1 antagonist -5.4
O=C1C2C3C=CC(C3)C2C(=O)N1/N=C/c1cn(Cc2ccc(F)cc2)c2ccccc12 (configuration not stated)	RGS4 act -8 (no result: Lipid droplet)
CCC(CC)C1=NN2C(=N)/C(=C\c3cc(C)n(-c4cccc(C)c4)c3C)C(=O)N=C2S1	RGS4 act -7.6
COc1ccc(/C=C2\SC(=S)N(CCC(=O)Nc3ccccc3C(=O)O)C2=O)cc1	none (no result: Lipid droplet)
CSC1=N/C(=C\c2ccc(C)cc2)C(=O)S1	MrgX1 allo act 16 (no result: Lipid droplet)
C#CCOCCOCCOCCNc1nc(N2CCN(C(=O)CCCCCCCCCCNC(=O)[C@H](CCCCN)n3cc(C)nn3)CC2)nc(N2CCN(C(=O)CCCCCCCCCCNC(=O)[C@@H]([C@H](C)CC)n3cc(CCCCCN)nn3)CC2)n1	MrgX1 agonist 120 (no result: RGS4 act, RGS4 block, Lipid droplet)
CCc1ccc(C2C(C#N)=C(N)SC(N)=C2C#N)s1	MrgX1 antagonist -6.07 (no result: Lipid droplet)
COc1cc(C(=O)Nc2ccc(NC(=O)c3ccccc3Cl)nc2)cc(OC)c1OC	none
COc1cc(-c2nc(=S)[nH][nH]2)cc(OC)c1OC	none
C=CCn1c(SCc2csc(-c3ccc(C)cc3)n2)nnc1-c1ccccc1OC	MrgX1 antagonist -6.01
CCOc1ccc(NCc2nnc(SCC(=O)Nc3cc(C)on3)n2-c2ccccc2OC)cc1	none
C=CCN1C(=O)S/C(=C/c2ccc(Sc3nc4ccccc4[nH]3)o2)C1=O	MrgX1 antagonist -6.8
Cc1cc(NC(=O)c2cccs2)n(-c2nc3ccccc3[nH]2)n1	none
O=C(O)c1cccc(CN2C(=O)S/C(=C/c3ccccc3[N+](=O)[O-])C2=O)c1	MrgX1 allo act 11
CCC(C(=O)NC(C)(C)C)N(Cc1ccc(F)cc1)C(=O)c1snc(C(N)=O)c1N (configuration not stated)	none
COc1ccc(C(C(=O)NC2CCCC2)N(C(=O)c2snc(C(N)=O)c2N)c2cccc(O)c2)cc1 (configuration not stated)	MrgX1 allo act 6.5
O=C(COc1ccc(Cl)cc1)NCc1nnc(SCC(=O)NC2CCCC2)o1	MrgX1 antagonist -6.4
S=C1N(c2ccccc2)C(c2ccc(Cl)cc2)N2CCCN12 (configuration not stated)	RGS4 act -7.2 (no result: Lipid droplet)
CCC(=O)N1CCc2cc(S(=O)(=O)CCC(=O)N3CCN(c4ccc(C(C)=O)cc4)CC3)ccc21	none
COc1ccc(C2OC(=O)Cc3cc(OC)c(OC)cc32)cc1 (configuration not stated)	none

Source: PubChem BioAssay
